Measurements: publication PMC9377749 (Molecular Cancer Therapeutics, 2022)
Peptide text beside a SMILES is read from it. * marks the point of attachment. Doxorubicin(3'-N) = COc1cccc2c1C(=O)c1c(O)c3c(c(O)c1C2=O)C[C@@](O)(C(=O)CO)C[C@@H]3O[C@H]1C[C@H](N*)[C@H](O)[C@H](C)O1; Phosphonoacetyl = O=C(CP(=O)(O)O)*

Experiments:
[1] = Tissue distribution and pharmacokinetics in E0771 tumor-bearing mice; assay type: in vivo, mouse; conditions: for t 1/2α / C max / AUC / Cmax / t max / t 1/2β: label = analyte
patients = conditions: cited from earlier work
H9C2 rat cardiomyocytes = assay: In vitro cardiotoxicity; assay type: cell-based; conditions: for cytotoxicity in differentiated cardiomyocytes: differentiated H9C2; for cytotoxicity in mitotic cells: mitotic H9C2, 16 hrs treatment, viability 72 hrs later
[2] = test system: human iPSCs-derived cardiomyocytes; assay: Impedance-based cardiotoxicity; assay type: cell-based
E0771 cells = assay: In vitro 2D cytotoxicity; assay type: cell-based; conditions: Mus musculus, E0771, 72 h
[3] = test system: human erythroid progenitors; assay: In vitro hematotoxicity, colony growth; assay type: cell-based
Method in brief: (§1)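 Human erythroid and myeloid progenitors grown in MethoCult GF H84434 with continuous exposure to the test compound for 14 days. Progenitor proliferation was scored as colony growth and dose–response curves were fitted to give IC50.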

[4] = test system: C57BL6 mice (bone marrow repopulation); assay: In vivo hematotoxicity, bone marrow transplantation from treated donors; parameters: species or system mouse; conditions: for survival of mice receiving BM from treated donors: day 41 post-transplantation, donors 58 mg/kg/week Dox or 1,026 mg/kg/week PhAc-ALGP-Dox
Method in brief: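 Donor C57BL6 mice received the test compound (1,026 mg/kg/week) or doxorubicin (58 mg/kg/week) by intraperitoneal osmotic minipump for 7 days. Blood and bone marrow were collected 2 days later. Blood counts used a haematology analyser, and subpopulations were analysed by FACS (CTL = CD3+ CD8a+; B = CD45R+; CD4+; NK1.1+), n = 8. Bone marrow cells (1 × 10^7) were injected IV into 9.5 Gy-irradiated recipients, which were followed 41 days.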

LS 174T cells = assay: In vitro 2D cytotoxicity; assay type: cell-based; conditions: Homo sapiens, LS174T, 72 h
[5] = test system: human myeloid progenitors; assay: In vitro hematotoxicity, colony growth; assay type: cell-based
Method in brief: as §1

MDA-MB-468 cells = assay: In vitro 2D cytotoxicity; assay type: cell-based; conditions: Homo sapiens, MDA-MB-468, 72 h
Acute toxicity = assay type: in vivo, mouse; conditions: mouse, in vivo
[6] = test system: MDA-MB-468 tumor bearing mice; assay: MTD determination, weekly dosing; assay type: in vivo, mouse
Method in brief: (§2)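 Female nu/nu NMRI mice, 6–8 weeks old, carried subcutaneous MDA-MB-468 xenografts (5 × 10^6 cells in PBS:Matrigel 1:1, right posterior flank). Healthy mice served alongside. Test compound was given weekly at 103, 206 or 309 mg/kg. Body weight, survival and tumor volume were monitored periodically during and after treatment, n = 5, mean ± SD.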

[7] = MTD determination, weekly dosing; assay type: in vivo, mouse; conditions: mouse, in vivo
Method in brief: as §2

[8] = Plasma pharmacokinetics after IV administration in healthy mice; assay type: in vivo, mouse
Method in brief: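 Healthy mice (n = 5 per group) received a single IV dose of test compound at 849.5 mg/kg. A second set received equimolar doses: test compound 23.6 mg/kg versus doxorubicin 13.3 mg/kg. Plasma levels of prodrug, peptide-doxorubicin intermediates and free doxorubicin were followed over time and t1/2 was determined.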

[9] = Tissue imaging by MALDI-FTICR MSI in E0771 tumor-bearing mice; assay type: in vivo, mouse; conditions: 849.5 mg/kg IV
Method in brief: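 Female C57BL6 mice carried orthotopic E0771 tumors (1 × 10^6 cells in PBS injected into the mammary fat pad). Test compound was given IV at 849.5 mg/kg (reference doxorubicin 23 mg/kg). Whole-body and tumor sections were taken at 15 min, 24 h and 48 h and imaged by MALDI-FTICR MSI for free doxorubicin and metabolites, with H&E overlay.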

mice = assay: Acute toxicity; assay type: in vivo, mouse; conditions: from LD50
recombinant human CD10 = recombinant human CD10 (Homo sapiens, UniProt P08473); assay: Peptidase cleavage assay; assay type: biochemical; conditions: after exposure to CD10, at 16 hours
Method in brief: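 Test compound (2 μM) in 150 mM NaCl, 50 mM Tris, 1% BSA, pH 7.5, at 37°C. Reaction started with recombinant human enzyme at equi-active levels (CD10 0.08, NLN 0.8, THOP1 0.1 μg/mL).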

[10] = heart, IV PhAc-ALGP-Dox 92 μmol/kg
[11] = kidney, IV PhAc-ALGP-Dox 92 μmol/kg
[12] = liver, IV PhAc-ALGP-Dox 92 μmol/kg
[13] = plasma, IV PhAc-ALGP-Dox 92 μmol/kg
[14] = tumor, IV PhAc-ALGP-Dox 92 μmol/kg
[15] = heart, IV Doxorubicin 92 μmol/kg
[16] = kidney, IV Doxorubicin 92 μmol/kg
[17] = liver, IV Doxorubicin 92 μmol/kg
[18] = plasma, IV Doxorubicin 92 μmol/kg
[19] = tumor, IV Doxorubicin 92 μmol/kg

Chain of recombinant human CD10 (P08473 whole entry): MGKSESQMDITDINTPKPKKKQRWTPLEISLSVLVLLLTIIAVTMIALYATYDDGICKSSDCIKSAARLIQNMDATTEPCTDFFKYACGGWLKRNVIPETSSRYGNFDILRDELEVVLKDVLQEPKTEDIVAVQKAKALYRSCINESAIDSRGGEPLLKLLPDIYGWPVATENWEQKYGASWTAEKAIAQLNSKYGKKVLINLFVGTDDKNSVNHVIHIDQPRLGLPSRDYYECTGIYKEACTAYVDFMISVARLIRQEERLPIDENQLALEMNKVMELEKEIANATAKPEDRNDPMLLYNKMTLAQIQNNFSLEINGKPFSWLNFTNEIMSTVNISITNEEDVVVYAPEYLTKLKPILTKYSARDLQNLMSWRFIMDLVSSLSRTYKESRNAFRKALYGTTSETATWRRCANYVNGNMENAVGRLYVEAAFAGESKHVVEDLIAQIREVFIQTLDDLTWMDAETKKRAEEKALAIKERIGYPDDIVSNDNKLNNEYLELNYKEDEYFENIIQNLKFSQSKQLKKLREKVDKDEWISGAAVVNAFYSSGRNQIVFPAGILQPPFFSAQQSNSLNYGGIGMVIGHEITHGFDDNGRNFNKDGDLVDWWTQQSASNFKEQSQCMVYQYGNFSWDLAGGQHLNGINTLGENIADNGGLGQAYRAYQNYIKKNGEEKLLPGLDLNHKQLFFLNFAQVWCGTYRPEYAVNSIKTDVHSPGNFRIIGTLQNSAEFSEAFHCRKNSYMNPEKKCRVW

COc1cccc2c1C(=O)c1c(O)c3c(c(O)c1C2=O)C[C@@](O)(C(=O)CO)C[C@@H]3O[C@H]1C[C@H](NC(=O)[C@H](CC(C)C)NC(=O)[C@H](C)NC(=O)[C@H](CC(C)C)NC(=O)CCNC(=O)CCC(=O)O)[C@H](O)[C@H](C)O1 [DTS-201, reference compound]
t 1/2α ([1]; heart, IV DTS-201 92 μmol/kg): 0.2 | t 1/2α ([1]; kidney, IV DTS-201 92 μmol/kg): 0.4 | t 1/2α ([1]; liver, IV DTS-201 92 μmol/kg): 0.6 | t 1/2α ([1]; plasma, IV DTS-201 92 μmol/kg): 0.25 | t 1/2α ([1]; tumor, IV DTS-201 92 μmol/kg): 0.4 | tolerated dose relative to the standard dose of Dox (patients): 3.75 fold | well tolerated dose in patients (patients; clinical trial): up to 400 mg/m^2

COc1cccc2c1C(=O)c1c(O)c3c(c(O)c1C2=O)C[C@@](O)(C(=O)CO)C[C@@H]3O[C@H]1C[C@H](NC(=O)[C@@H]2CCCN2C(=O)CN)[C@H](O)[C@H](C)O1 [GP-Dox]
t 1/2α [1, 10]: 0.3 | t 1/2α [1, 11]: 0.2 | t 1/2α [1, 12]: 1.4 | t 1/2α [1, 13]: 0.2 | t 1/2α [1, 14]: 0.5

COc1cccc2c1C(=O)c1c(O)c3c(c(O)c1C2=O)C[C@@](O)(C(=O)CO)C[C@@H]3O[C@H]1C[C@H](N)[C@H](O)[C@H](C)O1 [Dox, Doxorubicin, reference compound]
cytotoxicity in differentiated cardiomyocytes (H9C2 rat cardiomyocytes): nanomolar potency | cytotoxicity in mitotic cells (H9C2 rat cardiomyocytes): nanomolar potency | cardiotoxicity (cellular impedance) ([2]; by 72 hours): 100% | t 1/2α [1, 15]: 5.6 | t 1/2α [1, 16]: 2.7 | t 1/2α [1, 17]: 2.1 | concentration at 72 hours ([1]; mouse, tumor, intravenous, 53.4 mg/kg): 7300 nM | t 1/2α [1, 18]: 0.2 | IC50 (E0771 cells): 0.02 µM | IC50 [3]: 0.02 µM | survival of mice receiving BM from treated donors [4]: 30% | IC50 (LS 174T cells): 0.02 µM | IC50 [5]: 0.01 µM | IC50 (MDA-MB-468 cells): 0.11 µM | LD50 (Acute toxicity): 17 mg/kg

COc1cccc2c1C(=O)c1c(O)c3c(c(O)c1C2=O)C[C@@](O)(C(=O)CO)C[C@@H]3O[C@H]1C[C@H](NC(=O)[C@@H]2CCCN2C(=O)CNC(=O)[C@H](CC(C)C)NC(=O)[C@H](C)NC(=O)CP(=O)(O)O)[C@H](O)[C@H](C)O1 [PhAc-ALGP-Dox] (Phosphonoacetyl-ALGP-{Doxorubicin(3'-N)})
cytotoxicity in differentiated cardiomyocytes (H9C2 rat cardiomyocytes): essentially resilient | cytotoxicity in mitotic cells (H9C2 rat cardiomyocytes): considerably less affected | concentrations at which alterations were induced ([2]; cellular impedance, up to 72 h): > 5000 nM | t 1/2α [1, 10]: 0.17 | greater retention of Dox in the tumor microenvironment compared with the parental drug ([1]; in vivo): 5 fold | t 1/2α [1, 11]: 0.1 | t 1/2α [1, 12]: 0.7 | t 1/2α [1, 13]: 0.21 | free Dox exposure lower than after equimolar dosage of Dox ([1]; plasma, PhAc-ALGP-Dox 94.4 mg/kg vs Dox 53.4 mg/kg): 15 fold | t 1/2α [1, 14]: 0.3 | intratumoral free Dox concentration lower than after equimolar Dox ([1]; tumor, PhAc-ALGP-Dox 94.4 mg/kg vs Dox 53.4 mg/kg): 2.8 fold | reduction of circulating cytotoxic T lymphocytes (CTL) in donor mice ([4]; 1,026 mg/kg/week via osmotic minipumps, 7 days): 15% | survival of mice receiving BM from treated donors [4]: 80% | highest tolerated dose as Dox equivalent ([6]; every weeks × 4): 87 mg/kg Dox equivalent | higher tolerability compared with the parental drug ([6]; in vivo): 10 fold | body weight loss ([6]; tumor bearing mice, four cycles of 206 mg/kg weekly, mild but reversible): 15% | MTD at 672 h [7]: 154 mg/kg | increase of exposure to free Dox compared with administration of Dox (13.3 mg/kg) ([8]; 849.5 mg/kg PhAc-ALGP-Dox, molar concentration 36-fold higher): 1.9 fold | free Dox lower than after Dox ([8]; equimolar doses, PhAc-ALGP-Dox 23.6 mg/kg vs Dox 13.3 mg/kg): 19 fold | half-life ([8]; mouse, in vivo, iv, 849.5 mg/kg): 6.5 to 8.5 min | time for which presence of free Dox in tumor remained stable [9]: ≥ 48 h | LD50 (Acute toxicity): 780 mg/kg | times more payload that can be administered than Dox (mice): 27 times

COc1cccc2c1C(=O)c1c(O)c3c(c(O)c1C2=O)C[C@@](O)([C@@H](O)CO)C[C@@H]3O[C@H]1C[C@H](N)[C@H](O)[C@H](C)O1 [DoxOL, Doxorubicinol]
C max ([1]; heart, IV DTS-201 92 μmol/kg): <LoQ | AUC [1, 15]: 54 | Cmax [1, 15]: 860 nM | t 1/2α [1, 15]: 47 | t max [1, 15]: 240 | C max [1, 10]: <LoQ | AUC ([1]; kidney, IV DTS-201 92 μmol/kg): 49.7 | Cmax ([1]; kidney, IV DTS-201 92 μmol/kg): 1480 nM | t 1/2β ([1]; kidney, IV DTS-201 92 μmol/kg): 27.1 | t max ([1]; kidney, IV DTS-201 92 μmol/kg): 240 | AUC [1, 16]: 168 | Cmax [1, 16]: 6800 nM | t 1/2α [1, 16]: 2.5 | t 1/2β [1, 16]: 49 | t max [1, 16]: 30 | AUC [1, 11]: 20.8 | Cmax [1, 11]: 1960 nM | t 1/2α [1, 11]: 1 | t 1/2β [1, 11]: 19.7 | t max [1, 11]: 30 | AUC ([1]; liver, IV DTS-201 92 μmol/kg): 30.8 | Cmax ([1]; liver, IV DTS-201 92 μmol/kg): 670 nM | t 1/2β ([1]; liver, IV DTS-201 92 μmol/kg): 33.4 | t max ([1]; liver, IV DTS-201 92 μmol/kg): 120 | AUC [1, 17]: 104 | Cmax [1, 17]: 6000 nM | t 1/2α [1, 17]: 2.2 | t 1/2β [1, 17]: 33.3 | AUC [1, 12]: 10.6 | Cmax [1, 12]: 440 nM | t 1/2β [1, 12]: 21.7 | t max [1, 12]: 240 | C max ([1]; plasma, IV DTS-201 92 μmol/kg): <LoQ | C max [1, 18]: <LoQ | C max [1, 13]: <LoQ | C max ([1]; tumor, IV DTS-201 92 μmol/kg): <LoQ | AUC [1, 19]: 8 | Cmax [1, 19]: 120 nM | t max [1, 19]: 2,880 | C max [1, 14]: <LoQ

COc1cccc2c1C(=O)c1c(O)c3c(c(O)c1C2=O)C[C@@](O)(C(=O)CO)C[C@@H]3O[C@H]1C[C@H](NC(=O)[C@@H]2CCCN2C(=O)CNC(=O)[C@@H](N)CC(C)C)[C@H](O)[C@H](C)O1 [LGP-Dox]
t 1/2α [1, 11]: 0.1 | t 1/2α [1, 13]: 0.15 | amount of LGP-Dox detected from PhAc-ALGP-Dox (recombinant human CD10): 2.65%
